Measured values reported in ChEMBL document CHEMBL1124963, “Antifolate and antibacterial activities of 5-substituted 2,4-diaminoquinazolines” (J Med Chem, 1990).

Legend:
Escherichia coli = assay: Antibacterial activity (10 e-6 log (1/MIC) towards Escherichia coli; type: functional
Summary of the method: (§1)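 Two-fold serial dilution: each compound prepared as a series of solutions differing by a factor of two, each added to a fixed amount of previously prepared test culture, incubated at 37 °C overnight.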

Staphylococcus aureus = assay: Antibacterial activity (10 e-6 log (1/MIC) towards Staphylococcus aureus; type: functional; summary of the method: as §1
[1] = Partition coefficient (logP); type: physicochemical; conditions: octanol/water
[2] = Acute toxicity determined in mice by an LD50 test when administered perorally; type: organism-based; conditions: mouse, in vivo, po
[3] = Dissociation constant was determined using UV method; type: physicochemical
Summary of the method: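 UV spectrophotometric method. Aqueous stock of compound in distilled water, diluted into 0.01 M NaOH (pH ~12) and 0.001 M HCl (pH ~3) to pick an analytical wavelength from the difference spectrum. Five to seven KH2PO4/borax buffers bracketing the estimated pKa, pH measured at 25 °C. Absorbance read in a 1.0-cm cell at 25.0 °C against buffer. Separate values averaged with SD to give the concentration pKa.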

[4] = Acute toxicity determined in mice by an LD50 test when administered intraperitoneally; type: organism-based; conditions: mouse, in vivo, ip
[5] = Acute toxicity determined in mice by an LD50 test when administered peritoneally; type: organism-based; conditions: mouse, in vivo, ip

| SMILES | Log 1/MIC (Escherichia coli) | Log 1/MIC (Staphylococcus aureus) | logP [1] | LD50 [2] | pKa [3] | LD50 [4] | LD50 [5] |
| --- | --- | --- | --- | --- | --- | --- | --- |
| Nc1nc(N)c2c(Sc3ccccc3)cccc2n1 | < -0.6 | < -0.6 |  |  |  |  |  |
| Nc1nc(N)c2c(I)cccc2n1 | 1.7 | 0.4 | 2.12 | ~500 mg/kg |  |  |  |
| Nc1nc(N)c2c(N3CCOCC3)cccc2n1 | -0.6 | -0.6 | 1.11 |  |  |  |  |
| CS(=O)(=O)c1cccc2nc(N)nc(N)c12 | <-0.6 | <-0.6 | 0.63 |  |  |  |  |
| CCCNC(=O)c1cccc2nc(N)nc(N)c12 | <-0.6 | <-0.6 | 0.83 |  |  |  |  |
| CCCOc1cccc2nc(N)nc(N)c12 | 1.1 | 0.2 | 2.26 |  |  |  |  |
| Nc1nc(N)c2c(O)cccc2n1 | <-0.7 | -0.7 |  |  |  |  |  |
| Nc1nc(N)c2c([N+](=O)[O-])cccc2n1 | <0.5 | 0 | 1.19 |  | 6.24 |  |  |
| CSc1cccc2nc(N)nc(N)c12 | 2.2 | 0 | 1.81 |  |  |  |  |
| Nc1nc(N)c2c(S(=O)(=O)c3ccccc3)cccc2n1 | <-0.5 | <-0.5 | 2.14 |  |  |  |  |
| CCCCCCOc1cccc2nc(N)nc(N)c12 | 0 | 1.1 |  |  |  |  |  |
| COC(=O)c1cccc2nc(N)nc(N)c12 | -0.1 | -0.6 |  |  |  | 68 mg/kg |  |
| Nc1nc(N)c2c(N)cccc2n1 | 0.3 | <0.2 | 0.3 |  |  |  |  |
| CCc1cccc2nc(N)nc(N)c12 | 2.6 | 0.6 | 1.69 |  |  |  |  |
| Nc1nc(N)c2c(Cl)cccc2n1 | 2.1 | 1.2 | 1.72 |  | 7.22 | 100 mg/kg |  |
| Nc1nc(N)c2ccccc2n1 | 0.7 | 1.3 | 1.01 |  | 8.08 |  |  |

| SMILES | Log 1/MIC (Escherichia coli) | Log 1/MIC (Staphylococcus aureus) | logP [1] | LD50 [2] | pKa [3] | LD50 [4] | LD50 [5] |
| --- | --- | --- | --- | --- | --- | --- | --- |
| CCCSc1cccc2nc(N)nc(N)c12 |  |  | 2.85 |  |  |  |  |
| CN(C)c1cccc2nc(N)nc(N)c12 | -0.4 | -0.5 | 1.65 |  |  |  |  |
| NC(=O)c1cccc2nc(N)nc(N)c12 | -0.6 | <-0.7 | -0.33 |  | 7.22 |  |  |
| CCCCOc1cccc2nc(N)nc(N)c12 | 0.6 | 0.4 | 2.81 |  |  |  |  |
| Nc1nc(N)c2c(CCc3ccccc3)cccc2n1 | 1.3 | 1.3 |  |  |  |  |  |
| Nc1nc(N)c2c(F)cccc2n1 | 1.7 | 1.4 | 1.19 | 489 mg/kg | 7.44 | 100 mg/kg |  |
| Nc1nc(N)c2c(OCc3ccccc3)cccc2n1 | 0.8 | 1 | 2.82 |  |  |  |  |
| Nc1nc(N)c2c(Oc3ccccc3)cccc2n1 | 0.2 | 0 | 2.78 |  |  |  |  |
| CCOc1cccc2nc(N)nc(N)c12 | 1.7 | 0.2 | 1.69 |  |  | ~100 mg/kg |  |
| COc1cccc2nc(N)nc(N)c12 | 2.1 | 1 | 1.18 | ~500 mg/kg | 8.32 | 137 mg/kg |  |
| CCSc1cccc2nc(N)nc(N)c12 | 2 | -0.1 | 2.27 |  | 7.87 |  |  |
| CC(C)Oc1cccc2nc(N)nc(N)c12 | 0.8 | -0.1 | 2.05 |  |  |  |  |
| Nc1nc(N)c2c(Br)cccc2n1 | 2.2 | 1.5 | 1.91 | 271 mg/kg |  |  |  |
| Nc1nc(N)c2c(N3CCCCC3)cccc2n1 |  |  | 2.66 |  |  |  |  |
| Cc1cccc2nc(N)nc(N)c12 | 1.7 | 0.5 | 1.26 |  | 8.19 | ~100 mg/kg |  |
| Nc1ncnc2ccccc12 [4-AMINOQUINAZOLINE] |  |  |  |  |  | 205 mg/kg | 584 mg/kg |
